Rows were chosen to be rich in hits. Some 3.5% of all compounds tested hit in one or more screens of this group.
MrgX1 allo act = allosterically activates human MrgX1 receptor signaling; Q96LB2; MrgX1-HEK293, Fluo-4 calcium flux, FDSS; active compounds read high; B-score at 10 µM; actives 0.63% (n = 310,000); AID 588675;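 active = plate-corrected calcium response at least 3 library SD above typical, normal starting fluorescence, not activating the receptor alone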;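 also: compound read alongside a low EC10 to EC30 dose of BAM8-22 agonist; peak minus trough fluorescence over baseline measured at the second addition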
Target sequence (Q96LB2 whole entry, looked up): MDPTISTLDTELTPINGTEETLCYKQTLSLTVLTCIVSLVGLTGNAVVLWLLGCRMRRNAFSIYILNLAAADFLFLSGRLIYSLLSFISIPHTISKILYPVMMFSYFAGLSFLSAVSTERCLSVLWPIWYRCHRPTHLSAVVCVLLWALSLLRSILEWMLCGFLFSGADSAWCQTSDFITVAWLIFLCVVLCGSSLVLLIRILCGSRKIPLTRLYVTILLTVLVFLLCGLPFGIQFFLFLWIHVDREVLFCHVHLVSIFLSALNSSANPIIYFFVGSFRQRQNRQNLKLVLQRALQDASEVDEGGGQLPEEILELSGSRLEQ
MrgX1 agonist = human MrgX1 receptor agonism, primary screen | Q96LB2 | MrgX1-HEK293 cells, Fluo-4 calcium fluorescence, agonist mode; active compounds read high | B-score at 10 µM | actives 0.44% (n = 310,000);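 active = calcium response B-score plate-corrected fluorescence ratio at least 3 library SD, with starting fluorescence B-score inside 5 SD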
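Test system: HEK293 cells stably expressing human MrgX1 receptor; amount: 15,000 cells per well; doses: compound delivered in addition one of three; times: overnight plating before 1 h dye loading; detection: Fluo-4 NW calcium-flux fluorescence, kinetic read; read-out basis: B-scored fluorescence response ratio; controls: positive and negative controls per plate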
RGS4 pot = RGS4 potentiation or activation; HEK293 M3R/inducible RGS4, carbachol calcium flux Fluo4; active compounds read low; actives 0.92% (n = 310,000); B-score at 10 µM;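 active = B-score of the integrated calcium signal more than 4 SD below the library mean, with starting fluorescence not abnormally high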;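 also: negative B-score means reduced calcium response which marks RGS4 activation or potentiation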
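test system = M3R-expressing HEK293 line, RGS4 induced by doxycycline | probe or stimulus = carbachol at ECmax as muscarinic agonist stimulus | timing = dye loading 30 min 37 °C, buffer rest 30 min RT | signal = calcium dye Fluo4 fluorescence | evaluation = B score from integrated fluorescence ratio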
MrgX1 antagonist = antagonists of human MrgX1 receptor; B-score at 10 µM; MRGX1-HEK293 calcium flux, Fluo-4, BAM8-22 antagonism; active compounds read low; actives 1.3% (n = 310,000); Q96LB2;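 active = calcium-response B-score plate-corrected more than 3 library SD below zero, starting fluorescence within 5 deviations, no agonist response on first addition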;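 also: peak minus trough fluorescence over baseline after final BAM8-22 challenge near maximal dose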
RGS4 block = human RGS4 inhibition; P49798; HEK293 M3R/RGS4 inducible, Fluo-4 calcium flux; active compounds read high; triggered by carbachol at its EC20; B-score at 10 µM; actives 0.45% (n = 310,000); AID 463165;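 active = B-score, a plate-corrected calcium signal, over three deviations above library mean, with baseline fluorescence within five deviations of library mean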;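 also: RGS4 expression induced by doxycycline in cells with stable M3 receptor; B-score is computed from the integrated fluorescence ratio over baseline after carbachol; higher B-score means a larger calcium signal and so more RGS4 inhibition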
Target sequence (P49798 whole entry, looked up): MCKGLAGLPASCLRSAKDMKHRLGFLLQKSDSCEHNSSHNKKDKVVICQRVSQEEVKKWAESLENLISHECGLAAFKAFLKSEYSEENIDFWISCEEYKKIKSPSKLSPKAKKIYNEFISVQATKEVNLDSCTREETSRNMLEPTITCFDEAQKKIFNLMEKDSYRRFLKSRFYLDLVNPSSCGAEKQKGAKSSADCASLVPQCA
A number is an active result; i = inactive; nt = no result given.

SMILES	MrgX1 allo act	MrgX1 agonist	RGS4 pot	MrgX1 antagonist	RGS4 block
COc1ccc(/C=C2/SC(=S)N(NS(=O)(=O)c3ccccc3)C2=O)cc1	i	30.6	i	i	i
COc1ccccc1S(=O)(=O)Cc1ccc(C(=O)NCCCN2CCN(c3ccc(F)cc3)CC2)o1	i	i	i	i	i
Cn1c(SCC(=O)c2c(N)n(C)c(=O)n(C)c2=O)nnc1-c1ccccc1	i	i	i	i	i
CCOC(=O)C1CCCN(S(=O)(=O)c2ccc(S(=O)(=O)N(CC)CC)cc2)C1 (stereo unspecified)	i	i	i	i	i
CCOC(=O)C1CCCN(C(=O)c2ccc3c(=O)n(Cc4ccccc4OC)c(=S)[nH]c3c2)C1 (stereo unspecified)	i	i	i	i	i
C/C(=N\OCc1ccccc1)c1c(O)cc(C(C)C)n(-c2ccccc2)c1=O	i	i	i	i	i
Cc1ccc(C(=O)NNC(=O)c2ccc(SCC3CCCO3)c([N+](=O)[O-])c2)cc1 (stereo unspecified)	i	i	i	-6.68	i
O=C(O)Cc1ccc(NC(=O)C2CC=CCC2C(=O)O)cc1 (stereo unspecified)	i	i	i	-8.3	i
c1ccc2c(c1)[nH]c1c(N3CCC4(CC3)OCCO4)ncnc12	i	i	i	i	i
O=C(N/N=C/c1cn(-c2ccccc2)nc1-c1cccs1)c1ccccc1F	i	i	-7.4	i	i
COc1ccc(S(=O)(=O)N2CCCC2)cc1C(=O)O	i	i	i	i	i
COc1cc2c(cc1OC)CN(c1nc(-c3cccnc3)nc3ccccc13)CC2	i	i	-7.47	i	i
COc1ccc(/C=C/c2nc(-c3ccccc3O)n[nH]2)cc1	i	i	i	i	i
O=C(Nc1ccccc1[N+](=O)[O-])c1cccnc1Cl	i	i	i	i	i
C/C(=N\Nc1cc(N2CCOCC2)ncn1)c1ccc(O)cc1	i	i	i	i	i
O=C1CCCN1CCCNC(=S)Nc1ccccc1	i	i	i	i	i
CCCOC(=O)/C(C(N)=NCc1ccccc1)=C(\O)OCCC	i	28.3	i	i	i
O=C(Nc1cccc(-c2csc(Nc3ccccc3)n2)c1)c1ccccc1	i	i	-7.3	i	i
Cc1ccc(Cn2nc(C)c(NC(=O)CSc3n[nH]c(C)c3[N+](=O)[O-])c2C)cc1	i	i	i	-6	i
COc1ccc(NC(=S)N2CCCC(c3nc4ccc(C)cc4[nH]3)C2)c(OC)c1 (stereo unspecified)	i	i	i	i	i
CCO/C([O-])=N/c1sn[n+](C)c1C	i	i	i	-5.3	i
O=C(CNC(=O)N1CC(=O)Nc2ccccc21)NCc1ccccc1Cl	i	i	i	i	i
COc1ccccc1NS(=O)(=O)c1cccc(C(=O)N/N=C/c2ccc(C)o2)c1	17.6	i	i	i	i
Cc1nc(NCCCn2ccnc2)c2ccccc2n1	i	i	i	i	i
CN(C(=O)COC(=O)c1cccc(S(=O)(=O)N2CCCCCC2)c1)C1CCS(=O)(=O)C1 (stereo unspecified)	i	i	i	i	i
SMILES	MrgX1 allo act	MrgX1 agonist	RGS4 pot	MrgX1 antagonist	RGS4 block
COc1ccc(/C=C/C(=O)OCC(=O)Nc2ccc(Cl)c(S(=O)(=O)N(C)C)c2)cc1OC	i	i	-9.44	i	i
CC[C@H](C)[C@@H]1NC(=O)c2cc([N+](=O)[O-])cc(I)c2SC[C@@H](C(N)=O)NC(=O)[C@H](CCCCN)NC1=O	i	i	nt	-6.61	nt
CCN(CC)CCOC(=O)c1ccc(NC(=O)C2(c3ccccc3)CCCC2)cc1	i	i	-7.4	i	i
Cn1c(C(=O)Nc2ccc3c(c2)OCCO3)cc2c(=O)n(C)c3ccccc3c21	i	i	-7.2	i	i
CCCCCC[n+]1c(-c2ccccc2)csc1Nc1ccccc1	i	i	i	i	i
O=C(/C=C\Nc1ccc2c(c1)OCO2)c1ccc(Cl)s1	i	i	i	i	i
CC(=O)Nc1ccc(N2CCN(c3ccc(C(F)(F)F)cn3)CC2)nc1	i	i	i	i	i
COC(=O)C1=C(C)N(C)C(=O)NC1c1ccc(C)cc1 (stereo unspecified)	i	i	i	i	i
CCCOC(=S)Nc1ccccc1	i	i	i	i	i
O=c1c2ccccc2ncn1-c1ccccc1[N+](=O)[O-]	13	i	i	i	i
CCCN1C(=O)C(NC(C)=O)c2ccccc21 (stereo unspecified)	i	i	i	i	i
Cc1cccn2c(=O)c(C(=O)NC3CCCCC3C)c(O)nc12 (stereo unspecified)	i	i	i	i	i
CC(C)n1nc(C(=O)Nc2nnc(SCc3c(Cl)cccc3Cl)s2)c2ccccc2c1=O	i	i	i	-6.2	i
CN1CCN(C2=Nc3cc(F)ccc3Cc3ccccc32)CC1	i	i	i	i	i
COc1ccc(CCNC(=O)C2CCC(=O)N(CC3CCCCC3)C2)cc1 (stereo unspecified)	nt	nt	-7.12	nt	i
CC(C)CNC(=O)COc1cccc(C(=O)NCc2ccccc2)c1	i	i	i	i	i
COc1ccc(OCC(=O)NNC(=O)c2ccccc2OCc2c(C)noc2C)cc1	i	i	i	i	i
CC[C@H]1CC2CN3CCc4c([nH]c5c([C@H]6C[C@H]7[C@H](CC)CN(C)[C@@H](Cc8c6[nH]c6ccccc86)[C@H]7C(=O)OC)c(OC)ccc45)C(C(=O)OC)(C2)C13	i	i	i	i	8.78
O=S(=O)(CCSc1nc2ccccc2o1)c1nc2ccccc2s1	i	i	i	i	i
COc1cc(/C=C2\SC(=S)N(NC(=O)c3ccc(O)cc3)C2=O)ccc1O	i	i	i	i	i
CCN(CC)CCNC(=O)CSc1c2c(nc3cc(Cl)ccc13)CCCC2	i	i	-7.3	i	i
O=C(NC(NC(=S)Nc1ccc(Cl)cc1Cl)C(Cl)(Cl)Cl)c1cccc([N+](=O)[O-])c1 (stereo unspecified)	i	i	-7.2	i	i
COc1ccccc1C1c2ccc3ccccc3c2Oc2ncn(CCCO)c(=N)c21 (stereo unspecified)	i	i	i	i	i
CCCCN(CCCNC(=O)c1c(C)cc(=O)oc1C)c1ccccc1	i	i	i	-7.9	i
O=c1oc2ccccc2cc1-c1csc(NN=C2CCCCC2)n1	i	i	-7.51	i	i
SMILES	MrgX1 allo act	MrgX1 agonist	RGS4 pot	MrgX1 antagonist	RGS4 block
O=C1CCCC(=O)N1c1ccc(N2CCN(c3ccc([N+](=O)[O-])cc3)CC2)c([N+](=O)[O-])c1	i	i	i	i	i
CN(C(=O)CCc1nnc(CCCCc2ccccc2)o1)C1CC(C)(C)NC(C)(C)C1	i	i	i	-5.8	i
CSc1cccc(NC(=O)C2CC(=O)N(Cc3ccccc3)C2)c1 (stereo unspecified)	i	i	i	i	i
CCN(CC)c1ccc(/C=C(/C#N)c2nc3ccc(C)cc3[nH]2)c(OC(C)C)c1	i	40	i	i	i
Nc1ccc(N=Nc2ccccc2)c2cccnc12	i	i	i	i	5
Fc1ccccc1-c1nc2c(s1)CCc1onc(-c3ccc(Br)cc3)c1-2	i	i	i	-5.38	i
